Source: ChEMBL document CHEMBL1122284, “Aromatic retinoic acid analogues. 2. Synthesis and pharmacological activity” (1983)

What was measured:
[1] = system: Cricetinae gen. sp.; experiment: Total cultures(0) versus active(12)at 10e-10 M conc. in hamster tracheal organ culture assay (TOC); type: functional, Trachea
In short: (§1)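 Tracheas from Syrian golden hamsters kept on a vitamin A deficient diet from birth to 30–32 days old. Cultured serum-free (CMRL 1066 with insulin, hydrocortisone, glutamine, antibiotics), one explant per dish, 50% O2/45% N2/5% CO2, 36 °C, rocked. 3 days without retinoid, then 7 days with retinoid, medium renewed three times. Histology on day 10. Active means keratin/keratohyaline granules absent. Usually duplicate, 6–7 tracheas per concentration.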

[2] = system: Cricetinae gen. sp.; experiment: Total cultures(1) versus active (13)at 10e-9 M conc. in hamster tracheal organ culture assay (TOC); type: functional, Trachea; in short: as §1
[3] = system: Cricetinae gen. sp.; experiment: Relative potency with respect to retinoic acid in hamster tracheal organ culture assay (TOC); type: functional, Cricetulus griseus, Trachea
[4] = biological target: T1, Ornithine decarboxylase (Mus musculus) (UniProt P00860); experiment: Percent inhibition of the induction of ornithine decarboxylase at 17 nmol dose in mouse dorsal epidermis (ODC assay); type: functional
T1 sequence (whole entry): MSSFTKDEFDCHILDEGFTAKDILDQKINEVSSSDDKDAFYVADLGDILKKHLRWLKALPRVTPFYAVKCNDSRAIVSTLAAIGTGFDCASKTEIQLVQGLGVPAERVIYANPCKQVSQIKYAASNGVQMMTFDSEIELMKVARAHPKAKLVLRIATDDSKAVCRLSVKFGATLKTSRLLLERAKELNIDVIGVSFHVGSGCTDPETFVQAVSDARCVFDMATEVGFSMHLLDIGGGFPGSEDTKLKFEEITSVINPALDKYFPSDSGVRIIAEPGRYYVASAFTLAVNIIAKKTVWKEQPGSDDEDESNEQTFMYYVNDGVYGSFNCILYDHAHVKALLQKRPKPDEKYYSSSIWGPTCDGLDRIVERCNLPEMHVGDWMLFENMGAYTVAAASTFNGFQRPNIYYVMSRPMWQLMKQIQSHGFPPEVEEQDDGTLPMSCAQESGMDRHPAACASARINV

[5] = biological target: T1, Ornithine decarboxylase (Mus musculus); experiment: Percent inhibition of the induction of ornithine decarboxylase in mouse dorsal epidermis (ODC assay); type: functional
[6] = system: Cricetinae gen. sp.; experiment: Total cultures(2) versus active(12) at 10e-8 M conc. in hamster tracheal organ culture assay (TOC); type: functional, Trachea; in short: as §1
[7] = system: Cricetinae gen. sp.; experiment: ED50 of retinoid required to effect reversal of keratinization; type: functional; in short: as §1
[8] = system: Cricetinae gen. sp.; experiment: Total cultures(15) versus active (14) at 10e-9 M conc. in hamster tracheal organ culture assay (TOC); type: functional, Trachea; in short: as §1
[9] = biological target: T1, Ornithine decarboxylase (Mus musculus); experiment: Percent inhibition of the induction of ornithine decarboxylase at 1.7 nmol in mouse dorsal epidermis (ODC assay); type: functional
[10] = system: Cricetinae gen. sp.; experiment: Total cultures(15) versus active (15) at 10e-8 M conc. in hamster tracheal organ culture assay (TOC); type: functional, Trachea; in short: as §1
[11] = system: Cricetinae gen. sp.; experiment: Total cultures(15) versus active (7) at 10e-10 M conc. in hamster tracheal organ culture assay (TOC); type: functional, Trachea; in short: as §1
[12] = system: Cricetinae gen. sp.; experiment: Total cultures(14) versus active (4) at 10e-8 M conc. in hamster tracheal organ culture assay (TOC); type: functional, Trachea; in short: as §1
[13] = system: Cricetinae gen. sp.; experiment: Total cultures(12) versus active (3) at 10e-9 M conc. in hamster tracheal organ culture assay (TOC); type: functional, Trachea; in short: as §1
[14] = system: Cricetinae gen. sp.; experiment: Total cultures(6) versus active (1) at 10e-10 M conc. in hamster tracheal organ culture assay (TOC); type: functional, Trachea; in short: as §1
[15] = system: Cricetinae gen. sp.; experiment: Total cultures (14) versus active (8) at 10e-9 M conc. in hamster tracheal organ culture assay (TOC); type: functional, Trachea; in short: as §1
[16] = system: Cricetinae gen. sp.; experiment: Total cultures (14) versus active (4) at 10e-10 M conc. in hamster tracheal organ culture assay (TOC); type: functional, Trachea; in short: as §1
[17] = system: Cricetinae gen. sp.; experiment: Total cultures(7) versus active (7) at 10e-8 M conc. in hamster tracheal organ culture assay (TOC); type: functional, Trachea; in short: as §1
[18] = system: Cricetinae gen. sp.; experiment: Total cultures(13) versus active (8) at 10e-10 M conc. in hamster tracheal organ culture assay (TOC); type: functional, Trachea; in short: as §1
[19] = system: Cricetinae gen. sp.; experiment: Total cultures(12) versus active (10) at 10e-9 M conc. in hamster tracheal organ culture assay (TOC); type: functional, Trachea; in short: as §1
[20] = system: Cricetinae gen. sp.; experiment: Total cultures(6) versus active (2) at 10e-11 M conc. in hamster tracheal organ culture assay (TOC); type: functional, Trachea; in short: as §1
[21] = system: Cricetinae gen. sp.; experiment: Total cultures(13) versus active (13) at 10e-8 M conc. in hamster tracheal organ culture assay (TOC); type: functional, Trachea; in short: as §1
[22] = system: Cricetinae gen. sp.; experiment: Total cultures(14) versus active (10) at 10e-9 M conc. in hamster tracheal organ culture assay (TOC); type: functional, Trachea; in short: as §1
[23] = system: Cricetinae gen. sp.; experiment: Total cultures(14) versus active (6) at 10e-10 M conc. in hamster tracheal organ culture assay (TOC); type: functional, Trachea; in short: as §1
[24] = system: Cricetinae gen. sp.; experiment: Total cultures(6) versus active(13) at 10e-10 M conc. in hamster tracheal organ culture assay (TOC); type: functional, Trachea; in short: as §1
[25] = system: Cricetinae gen. sp.; experiment: Total cultures(10) versus active (12)at 10e-9 M conc. in hamster tracheal organ culture assay (TOC); type: functional, Trachea; in short: as §1
[26] = system: Cricetinae gen. sp.; experiment: Total cultures(11) versus active(12)at 10e-8 M conc. in hamster tracheal organ culture assay (TOC); type: functional, Trachea; in short: as §1

CCOC(=O)c1ccc(/C(F)=C(C)\C=C\C2=C(C)CCCC2(C)C)cc1
Active/total cultures [1]: 0% | Active/total cultures [2]: 8% | Relative activity [3]: <0.1 | inhibition of control [4]: 16% | inhibition of control [5]: 5% | Active/total cultures [6]: 17% | ED50 [7]: 0.02 nM

CC1=C(/C=C/C(C)=C/c2ccc(C(=O)O)s2)C(C)(C)CCC1
Active/total cultures [8]: 93% | inhibition of control [9]: 42% | Active/total cultures [10]: 100% | Relative activity [3]: 2 | inhibition of control [4]: 67% | Active/total cultures [11]: 47% | ED50 [7]: 0.02 nM

CCOC(=O)c1ccc(/C=C(C)/C=C/C2=C(C)CCCC2(C)C)o1
inhibition of control [9]: 9% | Active/total cultures [12]: 29% | Active/total cultures [13]: 25% | Active/total cultures [14]: 17% | Relative activity [3]: <<0.1 | inhibition of control [4]: 9% | ED50 [7]: 0.02 nM

CCOC(=O)c1ccc(/C=C(C)/C=C/C2=C(C)CCCC2(C)C)cn1
inhibition of control [9]: 29% | Active/total cultures [15]: 57% | Active/total cultures [16]: 29% | Relative activity [3]: 0.4 | Active/total cultures [17]: 100% | inhibition of control [4]: 60% | ED50 [7]: 0.008 nM

CCOC(=O)c1ccc(/C=C(C)/C=C/C2=C(C)CCCC2(C)C)c(OC)c1
Active/total cultures [18]: 62% | inhibition of control [9]: 21% | Active/total cultures [19]: 83% | Relative activity [3]: 5 | Active/total cultures [17]: 100% | inhibition of control [4]: 39% | Active/total cultures [20]: 33% | ED50 [7]: 0.006 nM

CCOC(=O)c1ccc(/C=C(C)/C=C/C2=C(C)CCCC2(C)C)s1
inhibition of control [9]: 67% | Relative activity [3]: 3 | Active/total cultures [21]: 100% | inhibition of control [4]: 77% | Active/total cultures [22]: 71% | Active/total cultures [23]: 43% | ED50 [7]: 0.02 nM

CCOC(=O)c1ccc(/C(F)=C(C)/C=C/C2=C(C)CCCC2(C)C)cc1
inhibition of control [9]: 56% | Active/total cultures [24]: 46% | Active/total cultures [25]: 83% | Relative activity [3]: 2 | inhibition of control [4]: 82% | Active/total cultures [26]: 92% | ED50 [7]: 0.02 nM

CC1=C(/C=C/C(C)=C\c2ccc(C(=O)O)cc2)C(C)(C)CCC1
inhibition of control [9]: 33% | Relative activity [3]: <0.1 | inhibition of control [4]: 43% | inhibition of control [5]: 64% | ED50 [7]: 0.01 nM
